These results are taken from ChEMBL document CHEMBL1140094, “Novel microtubule-interacting phenoxy pyridine and phenyl sulfanyl pyridine analogues for cancer therapy” (J Med Chem, 2008).

Assay [1] in a line: Growth inhibition of human HS766T cells at 1 uM after 96 hrs by MTT assay relative to control. In kind it is functional. The settings on record: Hs 766, 96 h, values are per cent of control. In short, it runs like this:
(§1)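 MTT initial screen of Panc1 and HS766T human pancreatic cancer cells at 1 and 10 μM; growth expressed as percent of untreated control with SD.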
(Tetrazolium dyes change colour on reduction, which living cells bring about.)

The subject of assay [2] is PANC-1. Kind of assay: Growth inhibition of human Panc1 cells at 1 uM after 96 hrs by MTT assay relative to control. The settings on record: PANC-1, 96 h, values are per cent of control. In kind it is functional. In short, it runs like this: as §1
For assay [3], the system named is PANC-1. Nature of the assay: Growth inhibition of human Panc1 cells at 10 uM after 96 hrs by MTT assay relative to control. The settings on record: PANC-1, 96 h, values are per cent of control. In kind it is functional. In short, it runs like this: as §1
Assay [4] in a line: Growth inhibition of human HS766T cells at 10 uM after 96 hrs by MTT assay relative to control. The settings on record: Hs 766, 96 h, values are per cent of control. Type of assay: functional. In short, it runs like this: as §1
Assay [5] deals with PANC-1. Kind of assay: Growth inhibition of human Panc1 cells after 96 hrs by MTT assay relative to control. Type of assay: functional, cell-based. The settings on record: PANC-1, 96 h.
In assay [6] the test system is MCF7. Kind of assay: Induction of microtubule disassembly in human MCF7 cells assessed as prometaphase cell cycle arrest at 5 uM after 15 hrs by immunofluorescence staining. In kind it is functional, cell-based. Summed up:
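MCF7 cells exposed 15 h to 5 μM compound, colcemid 0.25 μM as positive control, untreated controls. Anti-α-tubulin primary with Alexa-568 secondary, DNA counterstained with DAPI; immunofluorescence microscopy scoring microtubule loss, mitotic stage (prometaphase arrest) and micronuclei in interphase cells.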

Assay [7] can be described thus: Growth inhibition of human HS766T cells after 96 hrs by MTT assay relative to control. Type of assay: functional, cell-based. The settings on record: Hs 766, 96 h.
The nature of assay [8]: Inhibition of tubulin polymerization assessed as effect on maximum propogation rate.
For assay [9], the system named is MCF7. Kind of assay: Cell cycle arrest in human MCF7 cells assessed as accumulation at G2/M phase at 5 uM after 15 hrs by propidium iodide staining. In kind it is functional. In short, it runs like this:
(§2)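 MCF7 breast cancer cells treated 15 h at 5 μM; colcemid 0.1 μg/mL (about 0.25 μM) as positive control. Cells harvested and fixed, DNA labeled with propidium iodide, mitotic cells labeled with monoclonal MPM2 (phospho-epitopes at mitosis onset); flow cytometry. PI scans gated M1 G1, M3 S, M2 G2/M; mitotic fold increase versus untreated.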

For assay [10], the system named is MCF7. Nature of the assay: Cell cycle arrest in human MCF7 cells assessed as accumulation at G2/M phase at 5 uM after 15 hrs by MPM2 antibody labeling. Type of assay: functional. In short, it runs like this:
as §2

The nature of assay [11]: Inhibition of tubulin polymerization.
A short description of assay [12]: Inhibition of tubulin polymerization relative to control. The settings on record: values are per cent of control. Summed up: (§3)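 Turbidity-monitored tubulin assembly; extent of assembly at 20 min compared with no-compound control.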
A further assay relates to SK-OV-3. Nature of the assay: Cytotoxicity against paclitaxel-resistant human SKOV3 cells after 7 days by MTT assay. In kind it is functional, cell-based.
The nature of assay [13]: Inhibition of tubulin polymerization at 4 to 5 uM relative to control. Summed up:
as §3

Calls of active or inactive are those of the source. The calls are words filed in the database; no cut-off is given here.

One may read the IC50 as the concentration at which inhibition is half-maximal. As usually defined, the residual activity is what remains of the control signal, in per cent. The low end stands for little activity left, the high end for much activity left. For orientation: inhibition means the share of the control response that was lost under treatment.

Take `C=CCNC(=O)c1cccc(Oc2ccc(NC(=O)NC(=O)c3cc(OC)cc(OC)c3)cc2)c1`: the viability, % of control at 1 µM was determined as 107% in assay [1] and 58% in the assay with PANC-1 [2]. Further, the viability, % of control at 10 µM in the assay with PANC-1 [3] came to 68%; in assay [4], 64%.

With `C=CCNC(=O)c1cccc(Oc2ccc(NC(=O)NC(=O)c3ccccc3Cl)cc2)c1`, the IC50 in the assay on PANC-1 [5] was 800 nM; in [7] it was 150 nM; in [8] it was 4000 nM. The viability, % of control at 1 µM in assay [1] is 36%; with PANC-1 [2], 47%. In addition, in the assay with MCF7 [6], the result was Active. Also, the viability, % of control at 10 µM with PANC-1 [3] is 38%; in assay [4], 23%. For the same compound, the Activity stood at 67.49% in the assay with MCF7 [9] and 38.29% in the assay with MCF7 [10].

In the case of `C=CCNC(=O)c1cccc(Oc2ccc(NC(=S)NC(=O)c3ccccc3)cc2)c1`, the results for the viability, % of control at 1 µM (in assay [1]; in the assay with PANC-1 [2]) were 88% and 97%, respectively. In addition, the viability, % of control at 10 µM is 68% in the assay with PANC-1 [3] and 73% in assay [4].

As to `CCCCCCCCCCNC(=O)c1cccc(S(=O)(=O)c2ccc(NC(=O)NC(=O)c3cc(OC)cc(OC)c3)cc2)c1`, the viability, % of control at 1 µM in assay [1] came out at 71%; in the assay with PANC-1 [2] it was 48%. Also, the viability, % of control at 10 µM was 43% in the assay with PANC-1 [3] and 56% in [4].

For `COc1ccc(C(=O)NC(=O)Nc2ccc(Sc3cccc(C(=O)NCc4ccccc4)c3)cc2)c(Cl)c1OC`, the figures for the viability, % of control at 1 µM (in assay [1]; in the assay with PANC-1 [2]) were 97% and 89%, respectively. Also, the viability, % of control at 10 µM turned out to be 51% in the assay on PANC-1 [3] and 75% in [4].

Turning to `C=CCNC(=O)c1cccc(Oc2ccc(NC(=O)NC(=O)c3ccc(OC)c(OC)c3Cl)cc2)c1`, the viability, % of control at 1 µM in [1] was 67%; in the assay with PANC-1 [2], 61%. In addition, the viability, % of control at 10 µM in the assay on PANC-1 [3] came to 53%; in assay [4], 50%.

For the compound `C=CCNC(=O)c1cccc(Sc2ccc(NC(=O)NC(=O)c3ccccc3[N+](=O)[O-])cc2)c1`, the viability, % of control at 1 µM in assay [1] stood at 50%; in the assay on PANC-1 [2], 70%. Further, the results for the viability, % of control at 10 µM (with PANC-1 [3]; in assay [4]) were 44% and 27%, respectively.

`CCCCCCCCCCNC(=O)c1cccc(Sc2ccc(NC(=O)NC(=O)c3cc(OC)cc(OC)c3)cc2)c1`: the viability, % of control at 1 µM is 77% in assay [1] and 74% with PANC-1 [2]. The figures for the viability, % of control at 10 µM (with PANC-1 [3]; in assay [4]) were 58% and 66%, respectively.

For the compound `C=CCNC(=O)c1cccc(Sc2ccc(NC(=O)NC(=O)c3cc(OC)cc(OC)c3)cc2)c1`, the viability, % of control at 1 µM in [1] was 105%; in the assay on PANC-1 [2] it was 62%. Moreover, the viability, % of control at 10 µM in the assay on PANC-1 [3] was 41%; in assay [4], 87%.

`C=CCNC(=O)c1cccc(Sc2ccc(NC(=O)NC(=O)c3ccccc3Cl)cc2)c1`: the figures for the viability, % of control at 1 µM (in [1]; in the assay on PANC-1 [2]) were 109% and 69%, respectively. Moreover, the viability, % of control at 10 µM in the assay with PANC-1 [3] was 46%; in [4], 36%.

Take `C=CCNC(=O)c1cccc(Oc2ccc(NC(=O)NC(=O)c3ccccc3)cc2)c1`: the viability, % of control at 1 µM in assay [1] amounted to 76%; with PANC-1 [2], 66%. Besides, the viability, % of control at 10 µM in the assay with PANC-1 [3] worked out at 51%; in [4], 70%.

On to `O=C(NC(=O)c1ccccc1)Nc1ccc(Sc2cccc(C(=O)NCc3ccccc3)c2)cc1`, for which the viability, % of control at 1 µM came out at 79% in [1] and 67% in the assay with PANC-1 [2]. Besides, the values for the viability, % of control at 10 µM (in the assay with PANC-1 [3]; in [4]) were 53% and 73%, respectively.

With `C=CCNC(=O)c1cccc(Oc2ccc(NC(=O)NC(=O)c3ccccc3[N+](=O)[O-])cc2)c1`, the viability, % of control at 1 µM in [1] was 55%; in the assay with PANC-1 [2] it was 76%. For the same compound, the viability, % of control at 10 µM in the assay with PANC-1 [3] is 55%; in assay [4], 30%.

Turning to `COc1cc2c(c(OC)c1OC)-c1ccc(OC)c(=O)cc1[C@@H](NC(C)=O)CC2` [COLCHICINE], inhibition in assay [11] was half-maximal at 2200 nM (IC50).

Take `CNC(=O)c1cccc(Sc2ccc(NC(=O)NC(=O)c3cc(OC)cc(OC)c3Cl)cc2)c1`: the viability, % of control at 1 µM is 54% in [1] and 77% with PANC-1 [2]. In addition, the viability, % of control at 10 µM with PANC-1 [3] was found to be 52%; in assay [4] it was 31%.

Regarding `CCCCCCCCCCNC(=O)c1cccc(Sc2ccc(NC(=O)NC(=O)c3ccc(OC)c(OC)c3Cl)cc2)c1`, the viability, % of control at 1 µM in assay [1] is 79%; in the assay on PANC-1 [2], 63%. In addition, the viability, % of control at 10 µM with PANC-1 [3] is 51%; in [4] it was 62%.

For `CNC(=O)c1cccc(Sc2ccc(NC(=O)NC(=O)c3ccccc3)cc2)c1`, the viability, % of control at 1 µM stood at 77% in assay [1] and 65% in the assay with PANC-1 [2]. Besides, the viability, % of control at 10 µM turned out to be 41% in the assay on PANC-1 [3] and 26% in assay [4].

With `O=C(NC(=O)c1ccccc1Cl)Nc1ccc(Sc2cccc(C(=O)NCc3ccccc3)c2)cc1`, the viability, % of control at 1 µM in [1] worked out at 95%; in the assay with PANC-1 [2], 86%. Besides, the viability, % of control at 10 µM in the assay with PANC-1 [3] is 66%; in [4], 74%.

Consider `CNC(=O)c1cccc(Sc2ccc(NC(=O)NC(=O)c3ccccc3[N+](=O)[O-])cc2)c1`, for which the values for the viability, % of control at 1 µM (in [1]; in the assay with PANC-1 [2]) were 63% and 60%, respectively. Also, the viability, % of control at 10 µM in the assay on PANC-1 [3] is 38%; in [4] it was 23%.

Regarding `C=CCNC(=O)c1cccc(Sc2ccc(NC(=O)NC(=O)c3ccc(OC)c(OC)c3Cl)cc2)c1`, the viability, % of control at 1 µM was determined as 101% in [1] and 88% in the assay with PANC-1 [2]. Besides, the results for the viability, % of control at 10 µM (in the assay on PANC-1 [3]; in assay [4]) were 44% and 23%, respectively.

As to `CNC(=O)c1cccc(Sc2ccc(NC(=O)NC(=O)c3ccc(OC)c(OC)c3Cl)cc2)c1`, the concentration for half-maximal inhibition (IC50) in the assay on PANC-1 [5] was 700 nM; in assay [7], 500 nM; in [8] it was 1700 nM. In addition, the results for the viability, % of control at 1 µM (in [1]; with PANC-1 [2]) were 30% and 35%, respectively. The outcome with MCF7 [6] and in the assay on SK-OV-3 was Active. Besides, the residual activity in assay [12] amounted to 40%. The results for the viability, % of control at 10 µM (with PANC-1 [3]; in assay [4]) were 33% and 21%, respectively. In assay [13], this compound displayed an inhibition of 50%. The Activity with MCF7 [9] is 75.71%; in the assay with MCF7 [10], 47.23%.
